Test results: ChEMBL document CHEMBL3779799, “Antifibrotic and anticancer action of 5-ene amino/iminothiazolidinones” (Eur J Med Chem, 2016)
Calls of active or inactive are those of the source. The calls are words filed in the database; no cut-off is given here.

Tests used:
[1] = Antioxidant activity assessed as inhibition of superoxide anion generation upto 10 uM measured for 3 mins by nitro blue tetrazolium assay; type: physicochemical; details: 0.05 h
Method in brief: (§1)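 Cell-free superoxide generated by xanthine (1 mM) and xanthine oxidase (0.11 U/mL), with NBT (50 µM) as detector. Compounds in DMSO were tested up to 10 µM, with DMSO held at 0.1%. NBT reduction rate (dA560/dt) was read spectrophotometrically over 3 min from the linear part.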

[2] = tested on: HFL1; test: Antifibrotic activity in HFL1 cells assessed as inhibition of cell viability after 48 hrs by sulforhodamine B assay; type: functional, cell-based; details: Homo sapiens, HFL1, 48 h
Method in brief: (§2)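 HFL-1 human fetal lung fibroblasts (DMEM, 10% FCS, passages 14–18) seeded at 8000 cells/well, attached overnight, then exposed to a range of concentrations for 48 h in triplicate. Cells were fixed with TCA and stained with 0.4% SRB, bound dye was solubilized in Tris, and OD was read at 570 nm relative to control.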

[3] = tested on: HFL1; test: Antifibrotic activity in HFL1 cells assessed as inhibition of cell viability at >1 uM after 48 hrs by sulforhodamine B assay relative to control; type: functional; details: Homo sapiens, HFL1, 48 h; method in brief: as §2
[4] = tested on: NCI-H460; test: Cytotoxicity against human NCI-H460 cells assessed as cell growth at 10^-4 M after 48 hrs by sulforhodamine B assay relative to control; type: functional; details: NCI-H460, 48 h, read-out: Activity
Method in brief: (§3)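 Cells were inoculated and preincubated 24–48 h, then exposed to a single dose of 10^-4 M for 48 h. SRB protein staining was the endpoint, and growth percent was calculated versus untreated controls.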

[5] = tested on: MCF7; test: Cytotoxicity against human MCF7 cells assessed as cell growth at 10^-4 M after 48 hrs by sulforhodamine B assay relative to control; type: functional; details: MCF7, 48 h, read-out: Activity; method in brief: as §3
[6] = Cytotoxicity against human SF268 cells assessed as cell growth at 10^-4 M after 48 hrs by sulforhodamine B assay relative to control; type: functional; details: SF-268, 48 h, read-out: Activity; method in brief: as §3
[7] = Antioxidant activity assessed as inhibition of superoxide anion generation measured for 3 mins by nitro blue tetrazolium assay; type: physicochemical; details: for Emax: 0.05 h; method in brief: as §1
[8] = tested on: HFL1; test: Antifibrotic activity in HFL1 cells assessed as reduction in cell proliferation at 0.1 to 1 uM after 150 hrs by xCelligence analysis; type: functional, cell-based; details: Homo sapiens
Method in brief: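 HFL-1 cells were seeded at 20,000/well and monitored by real-time impedance (xCelligence). Compound or DMSO vehicle was added at ~30 h, once attachment was maximal, and cells were followed for another 150 h. P150 was taken as the signal difference between 30 h and 180 h; Pdot was the maximum slope of the curve.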

[9] = Cytotoxicity against human NCI60 cells assessed as cell growth at 10^-5 M after 48 hrs by sulforhodamine B assay relative to control; type: functional; details: NCI60, 48 h, read-out: Activity
Method in brief: (§4)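 NCI ~60 human tumor cell line one-dose screen covering nine cancer types. Cells were preincubated 24–48 h, then exposed to compound at 10^-5 M for 48 h. SRB protein staining was the endpoint, and growth percent was calculated versus untreated control cells.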

[10] = Cytotoxicity against human SNB75 cells assessed as cell growth at 10^-5 M after 48 hrs by sulforhodamine B assay relative to control; type: functional; details: SNB-75, 48 h, read-out: Activity; method in brief: as §4

In the case of O=C(CC1SC(=Nc2cccc(O)c2)NC1=O)Nc1ccc(Br)cc1 (racemic), the “inhibition (INH)” value [1] is reported as “Not Active”, the IC50 [2] is reported as 160 nM and the Emax [3] is reported as 77.6%.
For COc1ccccc1NC(=O)CSc1nnc(NC2=NC(=O)/C(=C/c3ccc(Cl)cc3)S2)s1, the IC50 [2] was 40 nM and the Emax [3] was 17.4%.
O=C(CC1SC(Nc2ccc(O)cc2)=NC1=O)c1ccc(F)cc1 (racemic) gave an IC50 [2] of 190 nM, an Emax [3] of 54.2% and a growth at 100 µM [4] of 62%. It also gave a growth at 100 µM [5] of 66% and a growth at 100 µM [6] of 53%.
In the case of Cc1ccc2c(c1)/C(=C1/SC(N(C)c3ccc(O)cc3)=NC1=O)C(=O)N2, the IC50 [2] is reported as 70 nM, the Emax [3] is reported as 31.3% and the growth at 100 µM [4] is reported as 95%. It also gave a growth at 100 µM [5] of 89% and a growth at 100 µM [6] of 74%.
With O=C1CS/C(=N\N=C/c2cccnc2)N1Cc1ccco1 the IC50 [2] was 500 nM and the Emax [3] was 69.4%.
Compound CN(C1=NC(=O)/C(=C/C(Cl)=C/c2ccc([N+](=O)[O-])cc2)S1)c1ccc(O)cc1 has an IC50 [7] of 960 nM and an Emax [7] of 47.4%.
With COc1ccc(-c2nnc(/N=C3\NC(=O)CS3)o2)cc1 the IC50 [7] was 290 nM, the Emax [7] was 81.8% and the Activity [8] was “Active”. It also gave an IC50 [2] of 470 nM, an Emax [3] of 84.6% and a growth at 10 µM [9] of 102%. For the same compound, the growth at 10 µM [10] was 71.9%.
For COc1ccc(/C=C2\SC(Nc3nnc(SCC(=O)Nc4ccc(Cl)cc4)s3)=NC2=O)cc1, the IC50 [7] was 810 nM, the Emax [7] was 86.4% and the IC50 [2] was 160 nM. It also gave an Emax [3] of 53.8%.
For C=CCN1C(=O)/C(=C2/C(=O)Nc3ccccc32)S/C1=N\c1nccs1, the IC50 [7] was 1320 nM, the Emax [7] was 86.5% and the Activity [8] was “Active”. It also gave an IC50 [2] of 90 nM, an Emax [3] of 65.9% and a growth at 100 µM [4] of 49%. For the same compound, the growth at 100 µM [5] was 76% and the growth at 100 µM [6] was 82%.
Compound CC1S/C(=N/N=C/c2cccnc2)NC1=O (racemic) has an IC50 [7] of 1960 nM, an Emax [7] of 35.8% and an IC50 [2] of 830 nM. For the same compound, the Emax [3] was 84.6%.
For CCC1S/C(=N\N=C/c2cccnc2)N(Cc2ccco2)C1=O (mixture of isomers), the IC50 [2] was 210 nM and the Emax [3] was 44.7%.
In the case of O=C1N=C(Nc2ccc(O)cc2)S/C1=C1\C(=O)Nc2ccccc21, the growth at 100 µM [4] is reported as 96%, the growth at 100 µM [5] is reported as 108% and the growth at 100 µM [6] is reported as 118%.
